Experimental data of several laboratories.
Protocols differ between the studies behind these lines.

Structure (SMILES)	assay	test system	conditions	endpoint	value
Cl.Cl.O=C(CCN1CCCCC1)c1ccc(-c2ccc(C(=O)CCN3CCCCC3)cc2)cc1	–	Sprague-Dawley rat, plasma	oral, 100 mg/kg	half-life	8.23 h
N=c1c2c(-c3ccccc3)c(-c3ccccc3)n(Cc3ccccc3)c2ncn1[C@H]1CC[C@H](O)CC1	metabolic stability	mouse, liver microsomes	1 µM	half-life	> 2 h
Cc1cc(C)nc(Nc2ncc(C(=O)NCCc3c(C)[nH]c4ccccc34)cn2)c1	metabolic stability	mouse, liver microsomes	1 µM	half-life	0.0783 h
CC(C)(C)[C@H](NC(=O)[C@H](CCONC(=N)N)NC(=O)Cc1ccc(CNC(=N)N)cc1)C(=O)N[C@@H](CCONC(=N)N)C(=O)NCc1ccc(C(=N)N)cc1	–	male Sprague-Dawley rat, plasma	intravenous, 1 mg/kg	C0	2080 ng/mL
C[C@H](Cn1cnc2c(N)ncnc21)OCP(=O)(O)OCCCOCCCCCCCCCCCCCC#CC(F)(F)F.N	metabolic stability	CD-1 mouse, liver microsomes	3 µM, pH 7.4	half-life	> 2 h
N#C[C@@H]1CC(F)(F)CN1C(=O)CNC(=O)c1ccnc2ccc(OCCCN3CCN(C(=O)CN4CCN(CC(=O)[O-])CCN(CC(=O)[O-])CC4)CC3)cc12.[18F-].[Al+3]	–	rat, stomach	intravenous, 2 h	tracer uptake	1.05 %ID/g
O=C(Nc1cccnn1)N1CCN([C@@H]2CCOc3cc(C(F)(F)F)ccc32)CC1	–	male Sprague-Dawley rat, plasma	oral, 1 mg/kg, 1 h	concentration	125 ng/mL
Cc1ncc(C)n2nc(/C=C/c3nc(N4CCCC4)cc(N4CCOCC4)n3)nc12	–	male Fischer 344 rat, plasma	oral, 0.3 mg/kg, 1 h	concentration	50 ng/mL
C[C@H](Cn1cnc2c(N)ncnc21)OCP(=O)(O)OCCCOCCCCCCCCCCCCC#C[Si](C)(C)C.N	metabolic stability	CD-1 mouse, liver microsomes	3 µM, pH 7.4	half-life	> 2 h
